Source: ChEMBL document CHEMBL4689842, “EUbOPEN Chemogenomics Library wave 1” (2021)

Tested on: U2OS
Assay: Multiplex assay against U2OS
Type: toxicity, cell-based
Conditions: human
Procedure, shortened: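 Per cents of healthy-nucleus cells form the tubulin, mitochondrial-mass and membrane-permeability phenotype values. Live cells were stained at seeding with Hoechst33342, BioTracker Green Microtubule Cytoskeleton Dye, MitoTracker Red and Annexin V Alexa Fluor 680. After compound addition they were imaged on a CQ1 microscope at 37°C and 5% CO2, and CellPathfinder machine-learning gating split them into Hoechst high-intensity objects or normal cells, normal cells into healthy, pyknosed or fragmented nuclei, and pyknosed cells into mitotic or apoptotic.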

[1] = 12 h, 1 µM, compound concentration 1 uM, replicate 1
[2] = 12 h, 1 µM, compound concentration 1 uM, replicate 2
[3] = 12 h, 10 µM, compound concentration 10 uM, replicate 1
[4] = 12 h, 10 µM, compound concentration 10 uM, replicate 2
[5] = 24 h, 1 µM, compound concentration 1 uM, replicate 1
[6] = 24 h, 1 µM, compound concentration 1 uM, replicate 2
[7] = 24 h, 10 µM, compound concentration 10 uM, replicate 1
[8] = 24 h, 10 µM, compound concentration 10 uM, replicate 2
[9] = 48 h, 1 µM, compound concentration 1 uM, replicate 1
[10] = 48 h, 1 µM, compound concentration 1 uM, replicate 2
[11] = 48 h, 10 µM, compound concentration 10 uM, replicate 1
[12] = 48 h, 10 µM, compound concentration 10 uM, replicate 2

CN1CCN(CCOc2cc(OC3CCOCC3)c3c(Nc4c(Cl)ccc5c4OCO5)ncnc3c2)CC1 [SARACATINIB]
Population Apoptotic (%) [1]: 48%
Population Fragmented Nuclei (%) [1]: 15%
Population Healthy Nuclei (%) [1]: 69%
Population Hoechst High Intensity Objects (%) [1]: 5%
Population Membrane Permeable-Phenotype (%) [1]: 5%
Population Mitochondria Different-Phenotype (%) [1]: 20%
Population Mitotic Cells (%) [1]: 51%
Population Normal (%) [1]: 94%
Population Pyknosed Nuclei (%) [1]: 15%
Population Tubulin-Different-Phenotype (%) [1]: 15%
Total Cell Count [1]: 138
Population Apoptotic (%) [2]: 70%
Population Fragmented Nuclei (%) [2]: 9%
Population Healthy Nuclei (%) [2]: 72%
Population Hoechst High Intensity Objects (%) [2]: 10%
Population Membrane Permeable-Phenotype (%) [2]: 0%
Population Mitochondria Different-Phenotype (%) [2]: 23%
Population Mitotic Cells (%) [2]: 30%
Population Normal (%) [2]: 90%
Population Pyknosed Nuclei (%) [2]: 18%
Population Tubulin-Different-Phenotype (%) [2]: 10%
Population Apoptotic (%) [3]: 63%
Population Fragmented Nuclei (%) [3]: 15%
Population Healthy Nuclei (%) [3]: 57%
Population Hoechst High Intensity Objects (%) [3]: 8%
Population Membrane Permeable-Phenotype (%) [3]: 29%
Population Mitochondria Different-Phenotype (%) [3]: 89%
Population Mitotic Cells (%) [3]: 36%
Population Normal (%) [3]: 91%
Population Pyknosed Nuclei (%) [3]: 26%
Population Tubulin-Different-Phenotype (%) [3]: 100%
Total Cell Count [3]: 184
Population Apoptotic (%) [4]: 75%
Population Fragmented Nuclei (%) [4]: 9%
Population Healthy Nuclei (%) [4]: 71%
Population Hoechst High Intensity Objects (%) [4]: 7%
Population Membrane Permeable-Phenotype (%) [4]: 21%
Population Mitochondria Different-Phenotype (%) [4]: 100%
Population Mitotic Cells (%) [4]: 25%
Population Normal (%) [4]: 92%
Population Pyknosed Nuclei (%) [4]: 18%
Total Cell Count [4]: 60
Population Apoptotic (%) [5]: 44%
Population Healthy Nuclei (%) [5]: 71%
Population Hoechst High Intensity Objects (%) [5]: 4%
Population Membrane Permeable-Phenotype (%) [5]: 4%
Population Mitochondria Different-Phenotype (%) [5]: 17%
Population Mitotic Cells (%) [5]: 55%
Population Normal (%) [5]: 95%
Population Pyknosed Nuclei (%) [5]: 13%
Population Tubulin-Different-Phenotype (%) [5]: 11%
Total Cell Count [5]: 139
Population Apoptotic (%) [6]: 50%
Population Fragmented Nuclei (%) [6]: 14%
Population Healthy Nuclei (%) [6]: 67%
Population Hoechst High Intensity Objects (%) [6]: 8%
Population Membrane Permeable-Phenotype (%) [6]: 6%
Population Mitochondria Different-Phenotype (%) [6]: 13%
Population Mitotic Cells (%) [6]: 50%
Population Normal (%) [6]: 91%
Population Pyknosed Nuclei (%) [6]: 18%
Population Tubulin-Different-Phenotype (%) [6]: 4%
Population Apoptotic (%) [7]: 76%
Population Fragmented Nuclei (%) [7]: 18%
Population Healthy Nuclei (%) [7]: 60%
Population Hoechst High Intensity Objects (%) [7]: 5%
Population Membrane Permeable-Phenotype (%) [7]: 35%
Population Mitochondria Different-Phenotype (%) [7]: 97%
Population Mitotic Cells (%) [7]: 23%
Population Normal (%) [7]: 94%
Population Pyknosed Nuclei (%) [7]: 20%
Population Tubulin-Different-Phenotype (%) [7]: 100%
Total Cell Count [7]: 224
Population Apoptotic (%) [8]: 85%
Population Fragmented Nuclei (%) [8]: 11%
Population Healthy Nuclei (%) [8]: 54%
Population Hoechst High Intensity Objects (%) [8]: 8%
Population Membrane Permeable-Phenotype (%) [8]: 21%
Population Mitochondria Different-Phenotype (%) [8]: 96%
Population Mitotic Cells (%) [8]: 14%
Population Normal (%) [8]: 91%
Population Pyknosed Nuclei (%) [8]: 34%
Population Tubulin-Different-Phenotype (%) [8]: 93%
Total Cell Count [8]: 70
Population Apoptotic (%) [9]: 56%
Population Fragmented Nuclei (%) [9]: 13%
Population Healthy Nuclei (%) [9]: 67%
Population Hoechst High Intensity Objects (%) [9]: 5%
Population Membrane Permeable-Phenotype (%) [9]: 5%
Population Mitochondria Different-Phenotype (%) [9]: 12%
Population Mitotic Cells (%) [9]: 44%
Population Normal (%) [9]: 94%
Population Pyknosed Nuclei (%) [9]: 18%
Population Tubulin-Different-Phenotype (%) [9]: 7%
Population Apoptotic (%) [10]: 38%
Population Fragmented Nuclei (%) [10]: 10%
Population Healthy Nuclei (%) [10]: 73%
Population Hoechst High Intensity Objects (%) [10]: 6%
Population Membrane Permeable-Phenotype (%) [10]: 13%
Population Mitochondria Different-Phenotype (%) [10]: 16%
Population Mitotic Cells (%) [10]: 61%
Population Normal (%) [10]: 93%
Population Pyknosed Nuclei (%) [10]: 15%
Population Tubulin-Different-Phenotype (%) [10]: 14%
Population Apoptotic (%) [11]: 70%
Population Fragmented Nuclei (%) [11]: 24%
Population Healthy Nuclei (%) [11]: 36%
Population Hoechst High Intensity Objects (%) [11]: 7%
Population Membrane Permeable-Phenotype (%) [11]: 36%
Population Mitochondria Different-Phenotype (%) [11]: 88%
Population Mitotic Cells (%) [11]: 29%
Population Normal (%) [11]: 92%
Population Pyknosed Nuclei (%) [11]: 38%
Population Tubulin-Different-Phenotype (%) [11]: 96%
Total Cell Count [11]: 278
Population Apoptotic (%) [12]: 73%
Population Fragmented Nuclei (%) [12]: 9%
Population Healthy Nuclei (%) [12]: 53%
Population Hoechst High Intensity Objects (%) [12]: 15%
Population Membrane Permeable-Phenotype (%) [12]: 48%
Population Mitochondria Different-Phenotype (%) [12]: 100%
Population Mitotic Cells (%) [12]: 26%
Population Normal (%) [12]: 84%
Population Pyknosed Nuclei (%) [12]: 37%
Population Tubulin-Different-Phenotype (%) [12]: 90%
Total Cell Count [12]: 89
